The values that follow come from ChEMBL document CHEMBL1177775, “A novel synthesis of 3-aryl coumarins and evaluation of their antioxidant and lipoxygenase inhibitory activity” (Bioorg Med Chem Lett, 2010).

The source made the active and inactive calls. The rule behind the calls is not given here.

The subject of experiment [1] is Radical scavenging activity. The experiment is described as follows: Antioxidant activity assessed as DPPH radical scavenging activity at 50 uM after 20 mins. The format is functional. The gist of the method: (§1)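 Interaction with the stable DPPH free radical in an iron-free system, with compounds at 50 μM. Readings were taken at 20 and 60 min. Each experiment was run at least in triplicate, and the standard deviation of absorbance was under 10% of the mean.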
For orientation: The DPPH test is a chemical assay of radical scavenging.

For experiment [2], the system named is Radical scavenging activity. The experiment is described as follows: Antioxidant activity assessed as DPPH radical scavenging activity at 50 uM after 60 mins. The format is functional. The gist of the method:
as §1

The next experiment deals with Glycine max. Put plainly: Inhibition of soybean lipoxygenase at 100 uM.
Experiment [3] can be described thus: Antioxidant activity assessed as inhibition of AAPH-induced lipid peroxidation at 100 uM by UV spectrophotometry. It counts as functional.

Usually inhibition stands for the share of the control response that was lost under treatment.

Regarding `CC(Cc1ccc(O)c(O)c1)C(C)Cc1ccc(O)c(O)c1` (stereo not drawn), the figures for the Activity in experiment [1] and in experiment [2] were 84% and 83%, respectively. The inhibition in the experiment with Glycine max was 40%.

Regarding `Cc1c(-c2ccccc2Br)c(=O)oc2ccccc12`, the Activity in experiment [1] worked out at 4%; in experiment [2] it was 3%. The inhibition in experiment [3] is 20%; in the experiment on Glycine max it was 6%.

With `COc1ccc(-c2c(C)c3ccccc3oc2=O)cc1OC`, the Activity in experiment [1] came out at 8%; in experiment [2] it was 10%. The inhibition in experiment [3] was determined as 36%; with Glycine max it was 31%.

For `Cc1c(C)c2c(c(C)c1O)CCC(C)(C(=O)O)O2` (stereo not drawn), in experiment [3], the inhibition is 63%.

On to `Cc1c(-c2ccc(O)cc2)c(=O)oc2ccccc12`, for which the values for the Activity in experiment [1] and in experiment [2] were 5% and 9%, respectively. The inhibition in experiment [3] was 20%. Moreover, in the experiment with Glycine max, the inhibition result is “inactive”.

`COc1ccc(-c2c(C)c3ccccc3oc2=O)cc1`: the Activity was 5% in experiment [1] and 2% in experiment [2]. Besides, the inhibition was 24% in experiment [3] and 62% in the experiment with Glycine max.

In the case of `COc1ccc(-c2cc3ccccc3oc2=O)cc1OC`, the Activity in experiment [1] came out at 4%; in experiment [2] it was 7%. In addition, in experiment [3], the inhibition was 47%. For the same compound, the inhibition result with Glycine max is “inactive”.

On to `Cc1c(-c2ccc(Br)cc2)c(=O)oc2ccccc12`, for which the Activity in experiment [1] was 3%; in experiment [2] it was 4%. Further, in experiment [3], the inhibition was 70%. For the same compound, the inhibition entry in the experiment with Glycine max is “inactive”.
